The source made the active and inactive calls. The rule behind the calls is not given here.
What was measured:
[1] = Inhibition of histidine-tagged Escherichia coli ATCase catalytic domain assessed as N-carbamoyl-L-aspartate formation by colorimetric assay
Summary of the method: (§1)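 E. coli His-tagged C3 (catalytic subunit) ATCase, purified from pEK17/EK1104, at 75 ng/mL. Assay at room temperature in 0.1 M Tris-acetate pH 8.3 with 10 mM L-aspartate. […] N-carbamoyl-L-aspartate formation was read colorimetrically. Ki and inhibition mode were taken from the kinetics.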

Escherichia coli [2] = test: Ratio of compound Ki to N-phosphonacetyl-L-aspartate Ki for histidine-tagged Escherichia coli ATCase catalytic domain
Escherichia coli [3] = test: Inhibition of histidine-tagged Escherichia coli ATCase catalytic domain assessed as N-carbamoyl-L-aspartate formation at 0.5 to 6 uM by colorimetric assay
Summary of the method: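 E. coli His-tagged C3 ATCase catalytic subunit (75 ng/mL), purified from strain/plasmid pEK17/EK1104, run at room temperature in 0.1 M Tris-acetate pH 8.3 with 10 mM L-aspartate. N-carbamoyl-L-aspartate formation read colorimetrically. […] Ki and inhibition mode derived from these kinetics.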

[4] = Uncompetitive inhibition of histidine-tagged Escherichia coli ATCase catalytic domain assessed as N-carbamoyl-L-aspartate formation by colorimetric assay; summary of the method: as §1
Escherichia coli [5] = test: Ratio of compound Ki to (2S)-2-(2-(hydroxy(hydroxymethyl)phosphoryl)acetamido)succinic acid Ki for histidine-tagged Escherichia coli ATCase catalytic domain

Row | Compound | Ki ([1]; read-out: Ki) | Ratio Ki (Escherichia coli [2]) | other results
1 | O=C(O)C[C@H](NC(=O)C[PH](=O)O)C(=O)O | 420 nM | 26 | 
2 | O=C(O)C[C@H](NC(=O)CC(C(=O)O)C(=O)O)C(=O)O |  |  | inhibition (Escherichia coli [3]): inactive
3 | O=C(O)C[C@H](NC(=O)C[PH](=O)CO)C(=O)O (some centres not stated) | 190 nM | 12 | 
4 | O=C(O)C[C@H](NC(=O)NCP(=O)(O)O)C(=O)O | 2100 nM | 131 | 
5 | O=C(O)CCC(=O)N[C@@H](CC(=O)O)C(=O)O |  |  | inhibition (Escherichia coli [3]): inactive
6 | O=C(O)C[C@@H](C(=O)O)N1CCP(=O)(O)CC1 |  |  | Ki [1]: Not Active
7 | O=C(O)C[C@@H](C(=O)O)N1CCP(=O)(O)CC1=O | 1000 nM | 63 | 
8 | O=C(O)C[C@H](NC(=O)CP(=O)(O)CC(=O)O)C(=O)O | 3600 nM | 225 | 
9 | O=C(O)C[C@H](NC(=O)CP(=O)(O)O)C(=O)O [PALA] | 16 nM |  | 
10 | O=C(O)C[C@@H](C(=O)O)N1CP(=O)(O)CC1=O |  |  | Ki [1]: Not Active
11 | O=C(O)C[C@H](NC(=O)COP(=O)(O)O)C(=O)O | 210 nM | 13 | 
12 | O=C(O)C[C@H](NC(=O)CP(=O)(O)CCO)C(=O)O |  | 156 | Ki [4]: 2500 nM; Ratio Ki (Escherichia coli [5]): 13
13 | O=C(O)CC(=O)N[C@@H](CC(=O)O)C(=O)O |  |  | inhibition (Escherichia coli [3]): inactive
14 | O=C(O)C[C@H](NC(=O)OCP(=O)(O)O)C(=O)O |  |  | Ki [1]: Not Active

Reference: ChEMBL document CHEMBL1152670, “Synthesis and in vitro evaluation of aspartate transcarbamoylase inhibitors” (Bioorg Med Chem, 2009)
